Experimental data pooled from the literature.
Each line is one published result; the experiments were not run side by side.
Target: RAF proto-oncogene serine/threonine-protein kinase (RAF1, Homo sapiens, UniProt P04049)

COc1ccc2c(O[C@@H]3C[C@H]4C(=O)N[C@]5(C(=O)O)CC5/C=C\CCCCC[C@H](NC(=O)OC5CCCC5)C(=O)N4C3)cc(-c3csc(NC(=O)C(C)C)n3)nc2c1C (stereo partly drawn)
remaining binding (cell-free assay, competition with immobilised ligand; 1 µM): 95%

C[C@@H](c1ccc(-n2cnc3c(N)ncnc32)cc1)N1CCc2nn(C)c(Cc3ccccc3)c2C1=O
remaining binding (binding, competition with immobilised ligand; 0.1 µM): 93%

C[C@@H]1CN(c2ccc3ncc(-c4ccc5[nH]nc(C6CC6)c5c4)n3n2)C[C@H](C)O1
remaining binding (binding, competition with immobilised ligand; 0.5 µM): 100%

CN(C)c1nccc(-c2cnc3ncccn23)n1
remaining binding (binding; 1 µM): 67%

CC(C)(O)c1cncc(-c2nc3ccc(F)cc3n2C2CC2)c1
remaining binding (cell-free assay, competition with immobilised ligand; 1 µM): 83%

O=C(c1ccc(Nc2ncc(Cl)c(-c3ccc(Cl)s3)n2)cc1)N1CCC(N2CCCC2)CC1
remaining binding (binding, competition with immobilised ligand; 1 µM): 45%

FC(F)(F)Oc1cccc(-c2cnc3ccc(-c4ccncc4)nn23)c1
remaining binding (cell-free assay, competition with immobilised ligand; 5 µM): 71%

Cc1nccc(COC(=O)N2C[C@@H]3[C@@H](CNC(=O)c4ccc5[nH]nnc5c4)[C@@H]3C2)n1
remaining binding (cell-free assay, competition with immobilised ligand; 1 µM): 94%

Cc1cnc(Nc2ccc(C(=O)N3CCC(N4CCCC4)CC3)cc2)nc1-c1cc2ccccc2s1
remaining binding (binding, competition with immobilised ligand; 1 µM): 60%

COc1ccnn2ncc(-c3ccnc(N(C)C)n3)c12
remaining binding (binding; 1 µM): 100%

CNC(=O)[C@@H]1CC[C@@H](n2c(-c3ccc4cnccc4c3)nc3ccc(C(=O)NCc4cccc(C(N)=O)c4)cc32)C1
remaining binding (binding, competition with immobilised ligand; 1 µM): 82%

COc1cc(-c2cn(C3CCc4c(F)cccc4N(CC(F)(F)F)C3=O)nn2)ccc1-n1cnc(C)c1 (stereo not drawn)
remaining binding (cell-free assay, competition with immobilised ligand; 1 µM): 100%

c1cncc(-c2cccc(Nc3nccc(NC4CCCCC4)n3)c2)c1
remaining binding (binding, competition with immobilised ligand; 10 µM): 94%

C[C@H]1CCN(c2nccc(-c3cnn4ncccc34)n2)C1
remaining binding (binding; 1 µM): 90%

CN(c1ccnc(CNc2nc(Nc3ccc4c(c3)CC(=O)N4)ncc2C(F)(F)F)n1)S(C)(=O)=O
remaining binding (cell-free assay, competition with immobilised ligand; 1 µM): 85%

COc1cnc(Nc2cccc(S(N)(=O)=O)c2)nc1N1CCN(c2ccccc2)CC1
remaining binding (binding, competition with immobilised ligand; 1 µM): 100%

CN(C)c1ncc(F)c(-c2cnn3ncccc23)n1
remaining binding (binding; 1 µM): 96%

CC(=O)C1=C(C)N(c2cccc(C(F)(F)F)c2)C(=O)N[C@@H]1c1ccc(C#N)nc1
remaining binding (cell-free assay, competition with immobilised ligand; 1 µM): 100%

Cc1cnn2ncc(-c3ccnc(N(C)C)n3)c2c1
remaining binding (binding; 1 µM): 100%

N#Cc1ccccc1CSc1nnc2c(n1)[nH]c1ccccc12
remaining binding (binding, competition with immobilised ligand; 10 µM): 100%

CN(CCCC(F)(F)F)c1nccc(-c2cnn3ncccc23)n1
remaining binding (binding; 1 µM): 83%

O=C(NCC1CCOCC1)c1n[nH]cc1NC(=O)c1c(F)cccc1F
remaining binding (binding, competition with immobilised ligand; 1 µM): 58%

N[C@H]1CCN(c2nccc(-c3cnn4ncccc34)n2)C1
remaining binding (binding; 1 µM): 100%

CCC(=O)N[C@@H]1CC[C@H](C(=O)N(C)c2ccc(-c3nc4ccccc4o3)cc2)C1
remaining binding (cell-free assay, competition with immobilised ligand; 1 µM): 94%
